Active and inactive are the calls of the source. The calls are words filed in the database; no cut-off is given here.
How the values were obtained:
[1] = Cell cycle arrest in HEK293EBNA cells by accumulation at G2/M phase cell at 1 uM relative to DMSO; format: functional, cell-based; conditions: Homo sapiens, HEK293-EBNA
How it was run: (§1)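 HEK293 cells were exposed to compound for 16 h at the stated concentration, then analyzed by FACS for cell-cycle distribution (G1, S and G2/M fractions). Profiles were compared with a 0.5% DMSO vehicle control.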

[2] = Cell cycle arrest in HEK293EBNA cells by accumulation at G1 phase cell at 1 uM relative to DMSO; format: functional, cell-based; conditions: Homo sapiens, HEK293-EBNA; how it was run: as §1
[3] = Cell cycle arrest in HEK293EBNA cells by accumulation at S phase cell at 1 uM relative to DMSO; format: functional, cell-based; conditions: Homo sapiens, HEK293-EBNA; how it was run: as §1
[4] = Cell cycle arrest in HEK293EBNA cells by accumulation at S phase cell at 10 uM relative to DMSO; format: functional, cell-based; conditions: Homo sapiens, HEK293-EBNA
How it was run: (§2)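 HEK293 cells were exposed for 16 h to compound or to a 0.5% DMSO vehicle control. Cell-cycle phase distribution (G1, S, G2/M) was determined by FACS analysis and compared with the DMSO profile.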

[5] = Cell cycle arrest in HEK293EBNA cells by accumulation at G2/M phase cell at 10 uM relative to DMSO; format: functional, cell-based; conditions: Homo sapiens, HEK293-EBNA; how it was run: as §2
[6] = Cell cycle arrest in HEK293EBNA cells by accumulation at G1 phase cell at 10 uM relative to DMSO; format: functional, cell-based; conditions: Homo sapiens, HEK293-EBNA; how it was run: as §2
[7] = Cell cycle arrest in HEK293EBNA cells by accumulation at G1 phase cell at 50 uM relative to DMSO; format: functional, cell-based; conditions: Homo sapiens, HEK293-EBNA; how it was run: as §1
[8] = Cell cycle arrest in HEK293EBNA cells by accumulation at G2/M phase cell at 50 uM relative to DMSO; format: functional, cell-based; conditions: Homo sapiens, HEK293-EBNA; how it was run: as §1
[9] = Cell cycle arrest in HEK293EBNA cells by accumulation at S phase cell at 50 uM relative to DMSO; format: functional, cell-based; conditions: Homo sapiens, HEK293-EBNA; how it was run: as §1
[10] = Cell cycle arrest in HEK293EBNA cells by accumulation at G1 phase cell at 5 uM relative to DMSO; format: functional, cell-based; conditions: Homo sapiens, HEK293-EBNA; how it was run: as §1
[11] = Cell cycle arrest in HEK293EBNA cells by accumulation at G2/M phase cell at 5 uM relative to DMSO; format: functional, cell-based; conditions: Homo sapiens, HEK293-EBNA; how it was run: as §1
[12] = Cell cycle arrest in HEK293EBNA cells by accumulation at S phase cell at 5 uM relative to DMSO; format: functional, cell-based; conditions: Homo sapiens, HEK293-EBNA; how it was run: as §1
[13] = AUC in mouse at 20 mg/kg, po; format: ADME, organism-based; parameters: dose 20 mg/kg, route oral; conditions: plasma
[14] = (§3) Volume of distribution in mouse at 2 mg/kg, iv; format: ADME, organism-based; parameters: dose 2 mg/kg, route intravenous; conditions: in vivo, read-out: Vdss
NIH3T3 [15] = assay: Effect on cell growth in nondividing Swiss 3T3 cells at 50 uM by MTS assay; format: functional, cell-based; conditions: Mus musculus
A549 [16] = assay: Effect on cell growth in A549 cells by MTS assay; format: functional, cell-based; conditions: Homo sapiens
[17] = (§4) Half life in mouse at 2 mg/kg, iv; format: ADME, organism-based; parameters: dose 2 mg/kg, route intravenous; conditions: in vivo
Tubulin = assay: Inhibition of tubulin polymerization; format: protein-complex assay, Homo sapiens
[18] = AUC in mouse at 2 mg/kg, iv; format: ADME, organism-based; parameters: dose 2 mg/kg, route intravenous; conditions: plasma
[19] = Clearance in mouse at 2 mg/kg, iv; format: ADME, organism-based; parameters: dose 2 mg/kg, route intravenous; conditions: in vivo
How it was run: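 Pharmacokinetics were measured in mice, with an intravenous dose of 2 mg/kg; the study's oral arm used 20 mg/kg po.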

[20] = Bioavailability in mouse at 20 mg/kg, po; format: ADME, organism-based; conditions: in vivo
A549 [21] = assay: Effect on cell growth in A549 cells by colony-forming assay; format: functional, cell-based; conditions: Homo sapiens
[22] = Cell cycle arrest in HEK293EBNA cells by accumulation at S phase cell at 0.5 uM relative to DMSO; format: functional, cell-based; conditions: Homo sapiens, HEK293-EBNA; how it was run: as §1
[23] = Cell cycle arrest in HEK293EBNA cells by accumulation at G1 phase cell at 0.5 uM relative to DMSO; format: functional, cell-based; conditions: Homo sapiens, HEK293-EBNA; how it was run: as §1
[24] = Cell cycle arrest in HEK293EBNA cells by accumulation at G2/M phase cell at 0.5 uM relative to DMSO; format: functional, cell-based; conditions: Homo sapiens, HEK293-EBNA; how it was run: as §1
[25] = Cell cycle arrest in HEK293EBNA cells by accumulation at G1 phase cell at 0.1 uM relative to DMSO; format: functional, cell-based; conditions: Homo sapiens, HEK293-EBNA; how it was run: as §2
[26] = Cell cycle arrest in HEK293EBNA cells by accumulation at G2/M phase cell at 0.1 uM relative to DMSO; format: functional, cell-based; conditions: Homo sapiens, HEK293-EBNA; how it was run: as §2
[27] = Cell cycle arrest in HEK293EBNA cells by accumulation at S phase cell at 0.1 uM relative to DMSO; format: functional, cell-based; conditions: Homo sapiens, HEK293-EBNA; how it was run: as §2
NIH3T3 [28] = assay: Effect on cell growth in nondividing Swiss 3T3 cells at 3 uM by MTS assay; format: functional, cell-based; conditions: Mus musculus
How it was run: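 Swiss 3T3 cells were tested in either a dividing or a nondividing state. Growth was read out by MTS assay, and an EC50 was derived for the dividing cells.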

Mus musculus [29] = assay: as §3; format: ADME, organism-based; parameters: dose 2 mg/kg, route intravenous; conditions: in vivo
Mus musculus [30] = assay: as §4; format: ADME, organism-based; parameters: dose 2 mg/kg, route intravenous; conditions: in vivo

COc1ccc2c(c1N)C(=O)O[C@@H]2[C@H]1c2c(c(Br)c3c(c2OC)OCO3)CCN1C
Activity [1]: 81% | Activity [2]: 4% | Activity [3]: 15%

COc1cc2c(c(OC)c1OC)-c1ccc(OC)c(=O)cc1[C@@H](NC(C)=O)CC2
Activity [4]: 14% | Activity [5]: 83% | Activity [6]: 3%

COc1ccc2c(c1OS(=O)(=O)C(F)(F)F)C(=O)O[C@@H]2[C@H]1c2c(cc3c(c2OC)OCO3)CCN1C
Activity [7]: 56% | Activity [8]: 9% | Activity [9]: 35%

COc1ccc2c(c1NCc1ccccc1)C(=O)O[C@@H]2[C@H]1c2c(cc3c(c2OC)OCO3)CCN1C
Activity [10]: 8% | Activity [11]: 63% | Activity [12]: 29%

COc1ccc2c(c1O)C(=O)O[C@@H]2[C@H]1c2c(cc3c(c2OC)OCO3)CCN1C
Activity [1]: 88% | AUC [13]: 740 ng·h/mL | Vd [14]: 28.1 L/kg | Activity [2]: 3% | Activity (NIH3T3 [15]): inactive | EC50 (A549 [16]): 600 nM | half-life [17]: 2.79 h | Activity [3]: 9% | EC50 (Tubulin): 700 nM | AUC [18]: 331 ng·h/mL | clearance [19]: 101 mL/min/kg | bioavailability [20]: 22% | EC50 (A549 [21]): 500 nM

COc1ccc2c(c1)C(=O)O[C@@H]2[C@H]1c2c(cc3c(c2OC)OCO3)CCN1C
Activity [1]: 90% | Activity [2]: 4% | Activity [3]: 6%

CNc1c(OC)ccc2c1C(=O)O[C@@H]2[C@H]1c2c(cc3c(c2OC)OCO3)CCN1C
Activity [22]: 25% | Activity [23]: 8% | Activity [24]: 67%

CC[C@]1(O)C[C@@H]2CN(CCc3c([nH]c4ccccc34)[C@@](C(=O)OC)(c3cc4c(cc3OC)N(C)[C@H]3[C@@](O)(C(=O)OC)[C@H](OC(C)=O)[C@]5(CC)C=CCN6CC[C@]43[C@@H]65)C2)C1 [VINBLASTINE]
EC50 (A549 [16]): 0.9 nM | EC50 (A549 [21]): 0.5 nM

COc1ccc2c(c1N)C(=O)O[C@@H]2[C@H]1c2c(cc3c(c2OC)OCO3)CCN1C
AUC [13]: 391 ng·h/mL | Vd [14]: 8.47 L/kg | EC50 (A549 [16]): 97 nM | half-life [17]: 1.04 h | Activity [25]: 1% | EC50 (Tubulin): 300 nM | Activity [26]: 92% | Activity [27]: 7% | AUC [18]: 350 ng·h/mL | clearance [19]: 95.3 mL/min/kg | bioavailability [20]: 11.4% | Activity (NIH3T3 [28]): inactive | EC50 (A549 [21]): 84 nM

COc1ccc2c(c1OC)C(=O)O[C@@H]2[C@H]1c2c(cc3c(c2OC)OCO3)CCN1C [NOSCAPINE]
AUC [13]: 524 ng·h/mL | Vdss (Mus musculus [29]): 15.53 L/kg | EC50 (A549 [16]): 25000 nM | t1/2 (Mus musculus [30]): 0.833 h | EC50 (Tubulin): > 50000 nM | Activity [7]: 19% | Activity [8]: 50% | Activity [9]: 31% | AUC [18]: 345 ng·h/mL | bioavailability [20]: 14.1%

COc1ccc2c(c1S)C(=O)O[C@@H]2[C@H]1c2c(cc3c(c2OC)OCO3)CCN1C
Activity [10]: 3% | Activity [11]: 90% | Activity [12]: 7%
